Screen size: about 300,000 compounds; about 120 (0.04%) were called active. The sample holds actives, similar compounds and a random draw of the others, so the mix is not that of the screen.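 The calls were made as follows: active = more than half of replicate wells score below -50%, meaning over 50% inhibition versus plate controls; inconclusive = some replicates but at most half score below -50%; inactive = no replicate scores below -50%.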
target: Glycogen synthase kinase-3 beta (Homo sapiens) (UniProt P49841); experiment: human GSK3beta kinase inhibitors, primary screen, biochemical, cell-free homogeneous, HTS (AID 2097); details: GST-GSK3beta kinase, ADP-Glo luminescence, 60 min; at 10 µM; stronger effect = lower value;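 also: 0% = median DMSO wells and -100% = median GW8510 positive control wells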
Sequence (P49841 whole entry, looked up): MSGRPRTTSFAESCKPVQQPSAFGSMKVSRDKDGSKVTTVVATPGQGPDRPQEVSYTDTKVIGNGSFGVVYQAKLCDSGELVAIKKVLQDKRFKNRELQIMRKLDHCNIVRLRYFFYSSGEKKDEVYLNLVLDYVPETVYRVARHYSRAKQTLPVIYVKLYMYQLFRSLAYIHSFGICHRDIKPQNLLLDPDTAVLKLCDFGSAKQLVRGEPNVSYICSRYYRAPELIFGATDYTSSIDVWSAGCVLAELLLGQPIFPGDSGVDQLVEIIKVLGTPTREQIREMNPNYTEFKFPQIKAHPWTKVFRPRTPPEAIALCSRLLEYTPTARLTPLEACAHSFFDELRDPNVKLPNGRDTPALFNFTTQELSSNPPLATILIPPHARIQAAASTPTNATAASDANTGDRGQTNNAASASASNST
Procedure, shortened: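 Assay system: GST-tagged human GSK3beta kinase, cell-free; Input: 1.6 ng GSK3beta; Medium: Tris/MgCl2 kinase buffer; Timing: 60 min enzyme reaction, room temperature; Signal: ADP-Glo luminescence quantifying ADP generated by kinase; Evaluation: score relative to plate controls; Benchmarks: DMSO neutral wells and GW8510 at 20 µM as positive.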

Row | SMILES | activity score (negative = inhibition)
1 | CC(CCc1ccccc1)NCC(O)c1cccc([N+](=O)[O-])c1 (centres undefined) | 0.339% (inactive)
2 | CC(C)Cc1ccc(C(C)C(=N)N)cc1 (centres undefined) | -0.885% (inactive)
3 | O=S(=O)(NC1CC1)c1ccc(F)c(F)c1 | 1.68% (inactive)
4 | COc1ccccc1NC(=O)CCC(=O)N1CC(C)Oc2ccc(C)cc21 (centres undefined) | -0.0566% (inactive)
5 | Cc1ccn2c(=O)c(NC(=O)c3cccc4ccccc34)c(C)nc2c1 | -0.598% (inactive)
6 | CC(C)(C)NC(=O)CSC(=Nc1ccccc1F)NC#N | 0.51% (inactive)
7 | Cc1cc(C)c(-c2csc(NC(=O)CCCc3nc4ccccc4c(=O)[nH]3)n2)c(C)c1 | 2.17% (inactive)
8 | CCC(C)(C)NC(=O)C(c1cccc(OC)c1OC)N(CC(C)C)C(=O)CCC(=O)Nc1cc(C)on1 (centres undefined) | -2.19% (inactive)
9 | COc1ccc(OC)c(-c2csc(NC(=O)C3=NNC(=O)CC3)n2)c1 | -0.495% (inactive)
10 | CN1CCN(S(=O)(=O)c2ccc(Nc3ccc(F)cc3)nc2)CC1 | 2.53% (inactive)
11 | CC1CC2=C(CC1/C=N/NC(N)=S)C(C)(C)CCC2 (centres undefined) | -1.32% (inactive)
12 | COc1ccc(N(CC(=O)N2CCCCCC2)S(=O)(=O)c2ccccc2)cc1 | -4.12% (inactive)
13 | C=C(C)C(=O)O[C@H]1C/C(C)=C\C(=O)/C=C(\C)[C@H](O)[C@@H]2OC(=O)C(=C)[C@@H]21 | 2.58% (inactive)
14 | O=C(CCN1C(=O)c2ccccc2C1=O)NNC(=O)c1ccc(Cl)cc1Cl | 1.29% (inactive)
15 | O=[N+]([O-])c1ccccc1S(=O)(=O)Nc1cccc2cccnc12 | 0.31% (inactive)
16 | O=C1C(=O)N(CCCN2CCOCC2)C(c2ccc([N+](=O)[O-])cc2)/C1=C(\O)c1ccc2c(c1)OCCO2 (centres undefined) | 1.45% (inactive)
17 | Cc1c(NC(=S)NC(=O)CCc2ccccc2)c(=O)n(-c2ccccc2)n1C | 0.697% (inactive)
18 | COc1ccc(C(=O)C2CCCN(C(=O)c3ccc(OC)o3)C2)c(C)c1 (centres undefined) | 0.0837% (inactive)
19 | C=CCc1cccc(/C=N/NC(=O)COc2ccc(-n3cnnn3)cc2)c1O | -4.1% (inactive)
20 | Cc1nnc(C)c2c(C)n(N)c(C)c12 | 1.96% (inactive)
21 | Cc1ccc(NC(=O)Cn2cccc2C2=NC(c3ccccc3)CO2)c(C)c1 (centres undefined) | -1.16% (inactive)
22 | Nc1nonc1-n1nnc(C(=O)N/N=C/c2ccccc2O)c1CN1CCCC1 | -36.9% (inactive)
23 | O=C(Cc1ccccc1)NCC1OCCc2ccccc21 (centres undefined) | 1.24% (inactive)

Row | SMILES | activity score (negative = inhibition)
24 | COc1ccc(Cl)cc1NC(=O)CN(C)C(=O)CCCc1c[nH]c2ccccc12 | -0.853% (inactive)
25 | O=C(N/N=C/c1cccc(O)c1)c1cc2c(ccc3ccccc32)o1 | -3.92% (inactive)
26 | CCn1cc(C(=O)NCCC(=O)NCCO)c(=O)c2cc3c(cc21)OCO3 | -2.21% (inactive)
27 | CN1CCN(/N=C2/C(=O)Nc3ccc([N+](=O)[O-])cc32)CC1 | -63.8% (active)
28 | COc1ccc(C)cc1Nc1n[n+](-c2ccccc2)c(-c2cccc(Cl)c2Cl)s1 | 1.38% (inactive)
29 | CC(C)(C)c1ccc(C(=O)NNC(=O)Cc2ccccc2)cc1 | -1.05% (inactive)
30 | CCO[C@@H]1OC(C(=O)NC2CC2)=C[C@H](C)[C@H]1CCCO | 1.19% (inactive)
31 | Cc1cccc(NC(=O)C2CC(=O)OC23CCCC3)c1 (centres undefined) | 2.08% (inactive)
32 | COc1ccc(S(=O)(=O)NCCCCOc2ccc(Cl)cc2)cc1 | -0.131% (inactive)
33 | CSCCNCc1cn(-c2ccc(F)cc2F)nc1-c1ccccc1C | 6.14% (inactive)
34 | Cc1c(CCC(=O)N[C@@H](CC(C)C)C(=O)O)c(=O)oc2c(C)c3oc4c(c3cc12)CCCC4 | -23.5% (inactive)
35 | CCS(=O)(=O)c1ccc(-c2cccc(NC(=O)c3ccc(Br)o3)c2)nn1 | 2.73% (inactive)
36 | O=C(NCc1cccnc1)c1cc(S(=O)(=O)N2CCOCC2)c(Cl)cc1Cl | -0.415% (inactive)
37 | O=[N+]([O-])c1ccc(NCCCN2CCOCC2)c(Cl)c1 | -5.04% (inactive)
38 | CC(=O)N1CC[n+]2c(-c3ccc([N+](=O)[O-])cc3)csc21 | -0.11% (inactive)
39 | CC(=O)N1CCN(S(=O)(=O)c2cccc(C(=O)NC3CCC(C)CC3)c2)CC1 (centres undefined) | -4.6% (inactive)
40 | CNC(=O)NC(=O)C(OC(=O)c1cccc(S(=O)(=O)N2CCCCC2)c1)c1ccccc1 (centres undefined) | 1.44% (inactive)
41 | COc1ccc(CNS(=O)(=O)c2cc3c4c(c2)CCN4C(=O)CC3)cc1 | 0.199% (inactive)
42 | O=C(OCc1nnc(-c2ccccc2)o1)c1cc(=O)[nH]c2ccccc12 | -0.304% (inactive)
43 | Cc1ccc(C(=O)NC2CCN(C(=O)Nc3ccccc3Cl)CC2)cc1 | 2.37% (inactive)
44 | CCOc1ccc(NC(=O)c2ccc(NC(=O)CN3C(=O)C(=O)N(CC(C)C)C3=O)cc2)cc1 | 0.0927% (inactive)
45 | Cc1cc(C)n2nc(C(=O)N(C)C(c3ccccc3)c3ccccc3)nc2n1 | -1.04% (inactive)
46 | CCCCC(NC(=O)c1cccc(Br)c1)C(=O)O (centres undefined) | -0.419% (inactive)

Row | SMILES | activity score (negative = inhibition)
47 | C=CCOc1c2ccc(C(=O)N(CC)c3ccc(OC)cc3)cc2nn1C | 0.746% (inactive)
48 | Cc1ccc(C2=NN(C)c3nc4ccccc4n3C2)cc1 | 1.54% (inactive)
49 | O=C(CCN1C(=O)C2C3C=CC(C3)C2C1=O)Oc1ccc2ccccc2c1 (centres undefined) | 1.85% (inactive)
50 | C=CCn1cc(C(=O)NCc2ccc(Cl)cc2)c(=O)c2cc(S(=O)(=O)N(CC)CC)ccc21 | 4.27% (inactive)
51 | COCc1ccc(C(=O)N2CCc3c([nH]c4ccccc34)C2c2ccccn2)s1 (centres undefined) | 1.6% (inactive)
52 | CC1(C)Cc2ccccc2/C(=C/C(=O)c2ccccc2)N1 | -1.05% (inactive)
53 | CC(=O)N1CCSc2ccc(S(=O)(=O)N3CCC(C)CC3)cc21 | 1.34% (inactive)
54 | COc1ccccc1CNC(=O)C1CCN(S(=O)(=O)c2ccc3c(c2)OCCO3)CC1 | -1.16% (inactive)
55 | CC(=O)Nc1ccc(C(=O)Nc2cccc(S(=O)(=O)NC3=NCCC3)c2)cc1 | 1.23% (inactive)
56 | CN(CCC1CCOCC1)C(=O)CC1C(=O)NCCN1Cc1cccc(F)c1 (centres undefined) | -0.992% (inactive)
57 | Nc1nc(CC(=O)CSc2ccc(Cl)cc2)nc(Nc2ccc(F)cc2)n1 | 0.55% (inactive)
58 | CCOC(=O)C[C@H]1c2ccc(C(F)(F)F)cc2S(=O)(=O)N1c1ccccc1 | 3.21% (inactive)
59 | O=C(NCCNc1ccc([N+](=O)[O-])cc1Cl)c1ccccc1F | -5.43% (inactive)
60 | CC(C)n1cnc2c(Nc3cccc(Cl)c3)nc(N(CCO)CCCO)nc21 | -11.5% (inactive)
61 | Cc1csc(NC(=O)CSc2nc(=O)cc(N)n2-c2ccc(F)cc2)n1 | 1.17% (inactive)
62 | CCc1cccc(NC(=S)N(CCN(C)C)C2CCN(C(C)C)CC2)c1 | 1.7% (inactive)
63 | O=C(CSc1ccc(-c2ccc(-n3cccn3)cc2)nn1)Nc1ccc([N+](=O)[O-])cc1 | -1.44% (inactive)
64 | CCC(C(=O)OCC(=O)Nc1ccccc1-c1ccccc1)c1ccccc1 (centres undefined) | 0.894% (inactive)
65 | O=C1NC(Nc2nc3ccccc3s2)(C(F)(F)F)C(=O)N1C1CCCCC1 (centres undefined) | -3.19% (inactive)
66 | CCNC(=S)N(CCN(CC)CC)Cc1cc2cc3c(cc2[nH]c1=O)OCCO3 | 1.49% (inactive)
67 | O=C(C1CCN(S(=O)(=O)Cc2ccccc2)CC1)N1CCCc2ccccc21 | 4.16% (inactive)
68 | Nc1cccnc1Sc1ccccc1 | -4.02% (inactive)
69 | Cc1nn(-c2ccccc2)c2c1c(C)c(CCC(=O)NCC1CCCO1)c(=O)n2C (centres undefined) | -0.881% (inactive)

Row | SMILES | activity score (negative = inhibition)
70 | CC1CN(c2nc(Nc3ccccc3)nc(N)c2[N+](=O)[O-])CC(C)O1 (centres undefined) | -27.9% (inactive)
71 | Cc1ccc(C2SCC(=O)N2c2ccccc2)cc1 (centres undefined) | -1.18% (inactive)
72 | O=C1COc2ccc(C(=O)COC(=O)C3CC(O)CN3S(=O)(=O)c3ccc(Cl)cc3)cc2N1 (centres undefined) | 1.53% (inactive)
73 | COC(=O)c1c(C(=O)OC)c(-c2cccc(C)c2)n2c1CS(=O)C2 (centres undefined) | -0.0395% (inactive)
74 | COc1cc(C(=O)NCc2nnc(SCC(=O)Nc3nc4ccc(C)cc4s3)o2)cc(OC)c1OC | -2.02% (inactive)
75 | COC(=O)C1=NNC2(c3ccc(C)cc3)C(=O)N(c3cccc(C)c3C)C(=O)C12 (centres undefined) | 1.69% (inactive)
76 | CCc1nn(CCCC(=O)Nc2ccc(C)cc2C)c(=O)c2cc3occc3n12 | 2.31% (inactive)
77 | CCC1(c2ccccc2)NC(=O)N(CC(=O)Nc2ccccc2C(=O)NC2CCCC2)C1=O (centres undefined) | 1.66% (inactive)
78 | CCS(=O)(=O)N1CCC(N2CCN(c3ccccc3)CC2)CC1 | 1% (inactive)
79 | Cc1cccc(-c2nc3c(c(SCC(=O)N4CCOCC4)n2)CCCC3)c1 | -0.852% (inactive)
80 | CC(C)Nc1nnc(SC(C)C(=O)N(C)C2CCCCC2)s1 (centres undefined) | -10.4% (inactive)
81 | COc1ccc(NC(=O)C2CCC(CNS(=O)(=O)c3csc(C(N)=O)c3)CC2)cc1OC (centres undefined) | 2.83% (inactive)
82 | COc1ccccc1C(=O)Nc1ccnn1C1CCN(C(=O)C(C)(C)C)CC1 | -0.909% (inactive)
83 | COc1cc(CN2CCC(n3nccc3NC(=O)CCCc3ccccc3)CC2)ccc1O | 1.56% (inactive)
84 | CC(=O)C1=C(C)NC(C)=C(C(C)=O)C1c1cn(-c2ccccc2)nc1-c1cccs1 | -1.7% (inactive)
85 | COc1ccc([N+](=O)[O-])cc1NC(=O)COC(=O)/C=C/c1ccco1 | 1.89% (inactive)
86 | COCCn1c(C)cc(C(=O)CSc2nc3ccccc3c(=O)n2C(C)COC)c1C (centres undefined) | -2.4% (inactive)
87 | CC(OC(=O)c1ccc(S(=O)(=O)N2CCOCC2)cc1)c1ccccc1 (centres undefined) | -0.509% (inactive)
88 | Nc1nonc1-n1nnc(C(=O)N/N=C\c2ccncc2)c1CN1CCCCC1 | -94.2% (active)
89 | NC(=O)C[n+]1cccc(C(N)=O)c1 | 2.13% (inactive)
